Usually pIC50 stands for the IC50 on a negative log10 scale, so that one unit is a factor of ten.

Molecules are shown by their SMILES. pIC50: −log10 of the molar value. The source made the active and inactive calls. The calls are words filed in the database; no cut-off is given here. Bounds are passed on as bounds.

14 compounds from ChEMBL document CHEMBL3414437, “Synthesis of CDDO-amino acid-nitric oxide donor trihybrids as potential antitumor agents against both drug-sensitive and drug-resistant colon cancer” (J Med Chem, 2015) can be followed below.

Experiment [1] in a line: Antiproliferative activity against human HCT8 cells assessed as inhibition of cell proliferation after 72 hrs by MTT assay. Type of experiment: functional, cell-based. The conditions noted are these: HCT-8, 72 h. The essentials: (§1)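 Cells (1.0 × 10^4/well) grown overnight in DMEM with 10% FBS. Treated in triplicate with eight concentrations ([…]) of compound from DMSO stock, final DMSO <0.4%, for 72 h. MTT added for the last 4 h, formazan dissolved in DMSO, read at 570 nm. Inhibition = (Acontrol−Atreated)/Acontrol. IC50 given as mean ± SD of three independent experiments.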

Experiment [2] is described as follows: Antiproliferative activity against human CCD-841-CoN cells assessed as inhibition of cell proliferation after 72 hrs by MTT assay. Type of experiment: cell-based. Summed up:
as §1
A general note: Tetrazolium dyes change colour on reduction, which living cells bring about.

Experiment [3] can be described thus: Antiproliferative activity against 5-FU resistant human HCT8 cells assessed as inhibition of cell proliferation after 72 hrs by MTT assay. It counts as functional, cell-based. The note with it: HCT-8, 72 h. Summed up: as §1
The nature of experiment [4]: Antiproliferative activity against 5-FU resistant human HCT8 cells assessed as inhibition of cell proliferation at 1 uM after 72 hrs by MTT assay. Type of experiment: functional. The note with it: HCT-8, 72 h, read-out: GI. Summed up:
(§2)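 Cells grown in DMEM with 10% FBS and exposed to compound at 1 µM for 72 h. Proliferation measured by MTT at 570 nm and expressed as % inhibition versus untreated cells. Mean ± SD of three independent experiments.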

Experiment [5] is described as follows: Antiproliferative activity against human HCT8 cells assessed as inhibition of cell proliferation at 1 uM after 72 hrs by MTT assay. The note with it: HCT-8, 72 h, read-out: GI. Type of experiment: functional. The essentials:
as §2

The subject of experiment [6] is HCT-8. Description: Induction of nitric oxide release in 5-FU resistant human HCT8 cells at 100 uM incubated for 150 mins by Griess assay. It counts as functional, cell-based. The essentials:
(§3)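 Cells (1 × 10^6/well) treated in triplicate with compound at 100 µM for 150 min. Lysates mixed with Griess reagent for 10 min at 37 °C and read at 540 nm. Nitrite quantified from a sodium nitrite standard curve; 0.4% DMSO-treated cells served as background. Mean ± SD of three experiments.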

Experiment [7] relates to HCT-8. Description: Induction of nitric oxide release in human HCT8 cells at 100 uM incubated for 150 mins by Griess assay. Type of experiment: functional, cell-based. The essentials:
as §3
In general terms: Nitrite, measured by Griess reagent, commonly stands in for NO production.

A further experiment deals with CCD-841CoN. Description: Induction of nitric oxide release in human CCD-841-CoN cells at 100 uM incubated for 150 mins by Griess assay. It counts as functional, cell-based. The essentials:
as §3

Consider `CC1(C)CC[C@]2(C(=O)NCC(=O)OCCCCOc3no[n+]([O-])c3S(=O)(=O)c3ccccc3)CC[C@]3(C)[C@H](C(=O)C=C4[C@@]5(C)C=C(C#N)C(=O)C(C)(C)[C@@H]5CC[C@]43C)[C@@H]2C1`, for which the pIC50 is 6.42 in experiment [1], 5.95 in experiment [2] and 6.50 in experiment [3]. Also, the inhibition of growth at 1 µM in experiment [4] and in experiment [5] was above 90% in each case.

Regarding `CC1(C)CC[C@]2(C(=O)NCC(=O)O)CC[C@]3(C)[C@H](C(=O)C=C4[C@@]5(C)C=C(C#N)C(=O)C(C)(C)[C@@H]5CC[C@]43C)[C@@H]2C1`, the outcome in the experiment on HCT-8 [6] and in the experiment with HCT-8 [7] was inactive. Also, the pIC50 is 5.50 in experiment [1] and 5.65 in experiment [3].

`CC1(C)CC[C@]2(C(=O)NCC(=O)OCCOCCOc3no[n+]([O-])c3S(=O)(=O)c3ccccc3)CC[C@]3(C)[C@H](C(=O)C=C4[C@@]5(C)C=C(C#N)C(=O)C(C)(C)[C@@H]5CC[C@]43C)[C@@H]2C1`: the negative-log IC50 (pIC50) in experiment [1] was 6.06; in experiment [2], 5.50; in experiment [3], 6.25. The inhibition of growth at 1 µM in experiment [4] and in experiment [5] was above 90% throughout.

With `O=S(=O)(c1ccccc1)c1c(OCC#CCO)no[n+]1[O-]`, the pIC50 in experiment [1] was 4.47; in experiment [3], 4.44.

For the compound `CC1(C)CC[C@]2(C(=O)N3CCC[C@H]3C(=O)OCCCCOc3no[n+]([O-])c3S(=O)(=O)c3ccccc3)CC[C@]3(C)[C@H](C(=O)C=C4[C@@]5(C)C=C(C#N)C(=O)C(C)(C)[C@@H]5CC[C@]43C)[C@@H]2C1`, the outcome with HCT-8 [6], with CCD-841CoN and with HCT-8 [7] was inactive.

Regarding `CC1(C)CC[C@]2(C(=O)NCC(=O)OCCCOc3no[n+]([O-])c3S(=O)(=O)c3ccccc3)CC[C@]3(C)[C@H](C(=O)C=C4[C@@]5(C)C=C(C#N)C(=O)C(C)(C)[C@@H]5CC[C@]43C)[C@@H]2C1`, the pIC50 was 6.26 in experiment [1], 5.76 in experiment [2] and 6.42 in experiment [3]. Moreover, the inhibition of growth at 1 µM in experiment [4] and in experiment [5] was above 90% each time.

Regarding `CC1(C)CC[C@]2(C(=O)N3CCC[C@H]3C(=O)OCCCCCCOc3no[n+]([O-])c3S(=O)(=O)c3ccccc3)CC[C@]3(C)[C@H](C(=O)C=C4[C@@]5(C)C=C(C#N)C(=O)C(C)(C)[C@@H]5CC[C@]43C)[C@@H]2C1`, the outcome in the experiment on HCT-8 [6], in the experiment with CCD-841CoN and with HCT-8 [7] was inactive.

`CC1(C)CC[C@]2(C(=O)N3CCC[C@H]3C(=O)OCC#CCOc3no[n+]([O-])c3S(=O)(=O)c3ccccc3)CC[C@]3(C)[C@H](C(=O)C=C4[C@@]5(C)C=C(C#N)C(=O)C(C)(C)[C@@H]5CC[C@]43C)[C@@H]2C1`: the pIC50 in experiment [1] was 6.36; in experiment [2], 5.85; in experiment [3], 6.46. Moreover, the inhibition of growth at 1 µM in experiment [4] and in experiment [5] was above 90% in each case.

Turning to `CC1(C)CC[C@]2(C(=O)NCC(=O)OCCCCCCOc3no[n+]([O-])c3S(=O)(=O)c3ccccc3)CC[C@]3(C)[C@H](C(=O)C=C4[C@@]5(C)C=C(C#N)C(=O)C(C)(C)[C@@H]5CC[C@]43C)[C@@H]2C1`, the pIC50 is 6.45 in experiment [1], 5.85 in experiment [2] and 6.47 in experiment [3]. In addition, the inhibition of growth at 1 µM in experiment [4] and in experiment [5] was above 90% each time.

Turning to `O=c1[nH]cc(F)c(=O)[nH]1` [FLUOROURACIL], the pIC50 in experiment [1] was 6.04; in experiment [3], 4.44.

On to `C[C@@H](NC(=O)[C@]12CCC(C)(C)C[C@H]1[C@H]1C(=O)C=C3[C@@]4(C)C=C(C#N)C(=O)C(C)(C)[C@@H]4CC[C@@]3(C)[C@]1(C)CC2)C(=O)OCC#CCOc1no[n+]([O-])c1S(=O)(=O)c1ccccc1`, for which the result in the experiment on HCT-8 [6] and in the experiment on HCT-8 [7] was Active. The pIC50 was 6.43 in experiment [1], 6.02 in experiment [2] and 6.56 in experiment [3]. The result with CCD-841CoN was inactive. The inhibition of growth at 1 µM in experiment [4] and in experiment [5] was above 90% throughout.

As to `CC1(C)CC[C@]2(C(=O)NCCC(=O)OCC#CCOc3no[n+]([O-])c3S(=O)(=O)c3ccccc3)CC[C@]3(C)[C@H](C(=O)C=C4[C@@]5(C)C=C(C#N)C(=O)C(C)(C)[C@@H]5CC[C@]43C)[C@@H]2C1`, the pIC50 in experiment [1] is 6.42; in experiment [2] it was 5.83; in experiment [3], 6.34. Besides, the inhibition of growth at 1 µM in experiment [4] and in experiment [5] was above 90% in each case.

Turning to `CC1(C)CC[C@]2(C(=O)NCCCC(=O)OCC#CCOc3no[n+]([O-])c3S(=O)(=O)c3ccccc3)CC[C@]3(C)[C@H](C(=O)C=C4[C@@]5(C)C=C(C#N)C(=O)C(C)(C)[C@@H]5CC[C@]43C)[C@@H]2C1`, the pIC50 in experiment [1] was 6.30; in experiment [2] it was 5.77; in experiment [3], 6.42. Also, the inhibition of growth at 1 µM in experiment [4] and in experiment [5] was above 90% throughout.

For `CC1(C)CC[C@]2(C(=O)N3CCC[C@H]3C(=O)OCCCOc3no[n+]([O-])c3S(=O)(=O)c3ccccc3)CC[C@]3(C)[C@H](C(=O)C=C4[C@@]5(C)C=C(C#N)C(=O)C(C)(C)[C@@H]5CC[C@]43C)[C@@H]2C1`, the result in the experiment on HCT-8 [6], with CCD-841CoN and with HCT-8 [7] was inactive.
